ChEMBL document CHEMBL2046344, “Natural products as a gold mine for selective matrix metalloproteinases inhibitors” (Bioorg Med Chem, 2012)
pIC50: −log10 of the molar value. The source made the active and inactive calls. No cut-off for these calls is given here.

Key:
[1] = target: T1, 72 kDa type IV collagenase (Homo sapiens, UniProt P08253); experiment: Inhibition of human recombinant MMP2 catalytic domain incubated for 20 mins by fluorimetric assay
How it was run: (§1)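 Diluted recombinant MMP enzyme pre-incubated 20 min at room temperature with varied inhibitor concentrations in 50 mM Tris–HCl, 150 mM NaCl, 5 mM CaCl2, 0.05% Brij-35, pH 7.5; total assay volume 100 µl.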
Target sequence in this assay (P08253 whole entry, the tested form may be a part): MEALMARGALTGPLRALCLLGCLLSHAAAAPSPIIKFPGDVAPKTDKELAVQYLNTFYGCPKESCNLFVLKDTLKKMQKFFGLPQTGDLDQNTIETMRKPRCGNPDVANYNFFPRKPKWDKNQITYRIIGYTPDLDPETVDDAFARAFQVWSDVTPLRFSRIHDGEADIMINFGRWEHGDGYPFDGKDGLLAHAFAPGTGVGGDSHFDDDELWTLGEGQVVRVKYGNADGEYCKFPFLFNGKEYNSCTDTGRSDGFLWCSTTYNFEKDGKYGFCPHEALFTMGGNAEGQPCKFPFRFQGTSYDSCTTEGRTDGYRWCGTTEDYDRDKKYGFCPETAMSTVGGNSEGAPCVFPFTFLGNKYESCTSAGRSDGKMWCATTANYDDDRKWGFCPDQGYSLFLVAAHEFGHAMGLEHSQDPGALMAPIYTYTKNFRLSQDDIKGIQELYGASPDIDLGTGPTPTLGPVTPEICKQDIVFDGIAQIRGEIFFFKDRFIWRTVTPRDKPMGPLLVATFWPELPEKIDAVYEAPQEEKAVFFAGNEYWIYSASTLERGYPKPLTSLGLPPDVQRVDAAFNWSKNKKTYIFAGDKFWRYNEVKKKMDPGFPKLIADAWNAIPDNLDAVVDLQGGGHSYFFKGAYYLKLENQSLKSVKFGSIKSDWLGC

Stromelysin-1 [2] = target: T2, Stromelysin-1 (Homo sapiens, UniProt P08254); experiment: Inhibition of human recombinant MMP3 catalytic domain incubated for 20 mins by fluorimetric assay; how it was run: as §1
T2 sequence (P08254 whole entry, the tested form may be a part): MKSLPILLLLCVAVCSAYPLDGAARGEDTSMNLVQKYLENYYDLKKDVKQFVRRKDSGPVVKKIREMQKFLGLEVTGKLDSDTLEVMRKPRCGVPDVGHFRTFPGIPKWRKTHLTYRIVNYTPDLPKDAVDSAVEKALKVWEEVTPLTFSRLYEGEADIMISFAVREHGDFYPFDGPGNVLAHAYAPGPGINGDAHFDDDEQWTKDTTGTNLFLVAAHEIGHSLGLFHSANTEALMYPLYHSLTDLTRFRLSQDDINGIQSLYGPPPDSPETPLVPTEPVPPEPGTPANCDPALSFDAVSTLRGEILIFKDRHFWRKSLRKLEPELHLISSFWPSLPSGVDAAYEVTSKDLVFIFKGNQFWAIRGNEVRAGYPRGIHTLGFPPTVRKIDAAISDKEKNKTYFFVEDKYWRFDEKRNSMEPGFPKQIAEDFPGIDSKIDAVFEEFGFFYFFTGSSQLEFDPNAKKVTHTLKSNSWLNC

[3] = target: T3, Matrix metalloproteinase-9 (Homo sapiens, UniProt P14780); experiment: Inhibition of human recombinant MMP9 catalytic domain incubated for 20 mins by fluorimetric assay; how it was run: as §1
T3 sequence (P14780 whole entry, the tested form may be a part): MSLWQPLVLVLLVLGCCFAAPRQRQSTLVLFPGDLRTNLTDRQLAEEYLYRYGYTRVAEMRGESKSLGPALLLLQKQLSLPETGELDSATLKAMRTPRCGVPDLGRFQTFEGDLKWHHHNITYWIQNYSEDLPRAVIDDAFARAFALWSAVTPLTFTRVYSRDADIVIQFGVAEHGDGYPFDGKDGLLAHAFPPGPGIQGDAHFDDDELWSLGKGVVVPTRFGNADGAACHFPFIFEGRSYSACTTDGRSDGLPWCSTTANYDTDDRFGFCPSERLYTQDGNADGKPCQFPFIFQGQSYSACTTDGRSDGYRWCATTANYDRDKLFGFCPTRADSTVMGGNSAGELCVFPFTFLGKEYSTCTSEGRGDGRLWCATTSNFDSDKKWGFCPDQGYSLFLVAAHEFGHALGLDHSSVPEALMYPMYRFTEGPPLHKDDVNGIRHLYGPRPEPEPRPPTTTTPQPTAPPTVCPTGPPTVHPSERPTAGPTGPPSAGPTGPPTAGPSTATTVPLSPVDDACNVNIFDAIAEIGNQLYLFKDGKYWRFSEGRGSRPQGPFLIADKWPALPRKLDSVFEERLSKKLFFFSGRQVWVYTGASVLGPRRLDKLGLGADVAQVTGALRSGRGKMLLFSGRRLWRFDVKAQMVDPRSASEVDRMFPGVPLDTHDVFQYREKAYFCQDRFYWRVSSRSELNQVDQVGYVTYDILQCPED

[4] = target: T4, Macrophage metalloelastase (Homo sapiens, UniProt P39900); experiment: Inhibition of human recombinant MMP12 catalytic domain incubated for 20 mins by fluorimetric assay; how it was run: as §1
T4 sequence (P39900 whole entry, the tested form may be a part): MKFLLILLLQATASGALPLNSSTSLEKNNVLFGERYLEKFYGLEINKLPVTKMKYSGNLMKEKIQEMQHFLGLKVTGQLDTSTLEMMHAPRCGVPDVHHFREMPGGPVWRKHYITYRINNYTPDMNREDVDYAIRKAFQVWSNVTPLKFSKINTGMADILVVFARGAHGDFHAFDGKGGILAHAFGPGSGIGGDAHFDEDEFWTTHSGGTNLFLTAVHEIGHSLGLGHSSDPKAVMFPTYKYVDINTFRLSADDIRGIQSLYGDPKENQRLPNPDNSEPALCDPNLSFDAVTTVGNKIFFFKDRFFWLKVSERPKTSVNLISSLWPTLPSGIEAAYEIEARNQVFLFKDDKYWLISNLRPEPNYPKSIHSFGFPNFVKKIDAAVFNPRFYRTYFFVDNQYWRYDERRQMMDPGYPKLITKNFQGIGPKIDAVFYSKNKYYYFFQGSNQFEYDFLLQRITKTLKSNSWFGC

Collagenase 3 [5] = target: T5, Collagenase 3 (Homo sapiens, UniProt P45452); experiment: Inhibition of human recombinant MMP13 catalytic domain incubated for 20 mins by fluorimetric assay; how it was run: as §1
[6] = target: T1, 72 kDa type IV collagenase; experiment: Inhibition of human recombinant MMP2 catalytic domain at 10 uM incubated for 20 mins by fluorimetric assay; how it was run: as §1
Target sequence in this assay (P08253 110-660 limits assumed): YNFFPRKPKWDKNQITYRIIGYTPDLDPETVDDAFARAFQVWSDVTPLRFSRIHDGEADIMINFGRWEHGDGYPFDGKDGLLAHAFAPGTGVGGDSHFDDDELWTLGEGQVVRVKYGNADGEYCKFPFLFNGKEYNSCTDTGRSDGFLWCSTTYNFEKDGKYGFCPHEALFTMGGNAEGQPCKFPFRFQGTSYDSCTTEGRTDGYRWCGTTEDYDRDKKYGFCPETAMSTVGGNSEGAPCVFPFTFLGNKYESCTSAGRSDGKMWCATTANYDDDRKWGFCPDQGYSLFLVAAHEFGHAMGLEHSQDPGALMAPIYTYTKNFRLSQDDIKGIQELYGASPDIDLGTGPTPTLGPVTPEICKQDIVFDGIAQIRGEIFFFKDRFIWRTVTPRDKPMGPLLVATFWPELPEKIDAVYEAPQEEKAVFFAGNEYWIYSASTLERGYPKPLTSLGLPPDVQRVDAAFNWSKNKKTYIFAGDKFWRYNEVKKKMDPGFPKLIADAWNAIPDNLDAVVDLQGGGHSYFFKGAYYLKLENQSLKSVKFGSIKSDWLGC

Stromelysin-1 [7] = target: T2, Stromelysin-1; experiment: Inhibition of human recombinant MMP3 catalytic domain at 10 uM incubated for 20 mins by fluorimetric assay; how it was run: as §1
[8] = target: T3, Matrix metalloproteinase-9; experiment: Inhibition of human recombinant MMP9 catalytic domain at 10 uM incubated for 20 mins by fluorimetric assay; how it was run: as §1
[9] = target: T4, Macrophage metalloelastase; experiment: Inhibition of human recombinant MMP12 catalytic domain at 10 uM incubated for 20 mins by fluorimetric assay; how it was run: as §1
Collagenase 3 [10] = target: T5, Collagenase 3; experiment: Inhibition of human recombinant MMP13 catalytic domain at 10 uM incubated for 20 mins by fluorimetric assay; how it was run: as §1
MDA-MB-231 [11] = experiment: Inhibition of cell migration of human MDA-MB-231 cells at 10 uM incubated for 48 hrs by wound healing assay; format: functional, cell-based
How it was run: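 MDA-MB-231 monolayer grown overnight to confluence and scratched with a pipette tip. Debris washed off with L15 medium, then cells kept in serum-free L15 with compound (1 and 10 µM) for 48 h. Migration into the wound photographed by phase-contrast microscopy at 0, 24 and 48 h.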

Interstitial collagenase = target: T6, Interstitial collagenase (Homo sapiens, UniProt P03956); experiment: Inhibition of human recombinant MMP1 catalytic domain incubated for 20 mins by fluorimetric assay; how it was run: as §1
T6 sequence (P03956 whole entry): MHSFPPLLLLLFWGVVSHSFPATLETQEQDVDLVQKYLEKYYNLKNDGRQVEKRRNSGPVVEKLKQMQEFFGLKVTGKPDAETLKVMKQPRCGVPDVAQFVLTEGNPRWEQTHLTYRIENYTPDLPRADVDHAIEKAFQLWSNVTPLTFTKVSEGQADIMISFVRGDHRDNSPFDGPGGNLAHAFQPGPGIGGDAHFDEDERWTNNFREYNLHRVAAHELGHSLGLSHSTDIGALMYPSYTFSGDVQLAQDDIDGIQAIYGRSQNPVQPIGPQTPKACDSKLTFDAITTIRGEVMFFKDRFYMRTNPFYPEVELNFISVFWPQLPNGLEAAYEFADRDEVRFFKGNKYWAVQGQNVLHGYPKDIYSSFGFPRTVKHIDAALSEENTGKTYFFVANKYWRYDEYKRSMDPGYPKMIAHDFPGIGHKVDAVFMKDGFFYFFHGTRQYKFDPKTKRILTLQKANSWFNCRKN

[12] = target: T7, Interstitial collagenase (Homo sapiens) (UniProt P03956); experiment: Inhibition of human recombinant MMP1 catalytic domain at 10 uM incubated for 20 mins by fluorimetric assay; how it was run: as §1
T7 sequence (whole entry): T6 sequence (P03956 whole entry)

MDA-MB-231 [13] = experiment: Inhibition of MMP2 protein expression in human MDA-MB-231 cells at 50 uM incubated for 24 hrs by Western blot; format: functional, cell-based
How it was run: (§2)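 MDA-MB-231 cells co-incubated with 20 ng/ml TPA and test compound at 50 µM for 24 h, then lysed. Lysates centrifuged 10000g, 10 min, 4 °C, run on 10% SDS–PAGE, transferred to PVDF, blocked overnight at 4 °C in TBST with 5% skim milk. Probed with anti-MMP-2 and anti-MMP-9 antibodies; GAPDH as loading control.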

MDA-MB-231 [14] = experiment: Inhibition of active MMP9 protein expression in human MDA-MB-231 cells at 50 uM incubated for 24 hrs by Western blot; format: functional, cell-based; how it was run: as §2
MDA-MB-231 [15] = experiment: Inhibition of pro-MMP9 protein expression in human MDA-MB-231 cells at 50 uM incubated for 24 hrs by Western blot; format: functional, cell-based; how it was run: as §2
MDA-MB-231 [16] = experiment: Effect on cell proliferation of human MDA-MB-231 cells at 50 uM incubated for 24 hrs; format: functional, cell-based

SMILES	pIC50 [1]	pIC50 (Stromelysin-1 [2])	pIC50 [3]	pIC50 [4]	pIC50 (Collagenase 3 [5])	inhibition [6]	inhibition (Stromelysin-1 [7])	inhibition [8]	inhibition [9]	inhibition (Collagenase 3 [10])	inhibition (MDA-MB-231 [11])	pIC50 (Interstitial collagenase)	inhibition [12]	inhibition (MDA-MB-231 [13])	inhibition (MDA-MB-231 [14])	inhibition (MDA-MB-231 [15])	inhibition (MDA-MB-231 [16])
C[C@@H]1O[C@@H](O[C@@H]2[C@@H](O)[C@H](OCCc3ccc(O)c(O)c3)O[C@H](COC(=O)/C=C/c3ccc(O)c(O)c3)[C@H]2O)[C@H](O)[C@H](O)[C@H]1O [ISOACTEOSIDE]	5.05	4.04	4.85	5.09	4.96	> 30%	> 30%	> 30%	> 30%	> 30%	–	–	–	–	–	–	–
O=C1c2c(O)cc(O)cc2O[C@H](c2ccc(O)c(O)c2)[C@H]1O	–	–	–	–	–	> 30%	> 30%	> 30%	> 30%	> 30%	–	–	–	–	–	–	–
COC(=O)[C@@H](Cc1ccc(O)c(O)c1)OC(=O)/C=C/c1ccc(O)c2c1[C@H](C(=O)OC)[C@@H](c1ccc(O)c(O)c1)O2 [DIMETHYL LITHOSPERMATE]	4.93	5.09	6.00	6.17	4.73	> 30%	> 30%	> 30%	> 30%	> 30%	Active	5.08	> 30%	Active	Active	inactive	inactive
O=c1cc(-c2ccc(O)c(O)c2)oc2cc(O)cc(O)c12 [LUTEOLIN]	5.44	4.79	5.25	6.01	5.00	> 30%	> 30%	> 30%	> 30%	> 30%	–	–	–	–	–	–	–
C[C@]12CCC[C@@](C)(C(=O)O)[C@@H]1CCC1=CC(=O)CC[C@@H]12	4.48	–	–	–	–	> 30%	–	–	–	–	–	–	–	–	–	–	–
O=c1c(O)c(-c2ccc(O)c(O)c2)oc2cc(O)cc(O)c12 [QUERCETIN]	5.18	5.25	5.79	4.99	5.07	> 30%	> 30%	> 30%	> 30%	> 30%	–	–	–	–	–	–	–
COc1cc(C[C@@H](CO)[C@H](CO)Cc2ccc(O)c(OC)c2)ccc1O [(+)-SECOISOLARICIRESINOL]	–	–	–	–	–	–	–	–	–	–	–	4.30	> 30%	–	–	–	–
COC(=O)C1(O)CC(O)C(O)C(OC(=O)/C=C/c2ccc(O)c(O)c2)C1 (configuration not stated)	4.19	4.23	–	–	–	> 30%	> 30%	–	–	–	–	–	–	–	–	–	–
CC(C)CC(=O)OC(C(=O)O)C(C)C (configuration not stated)	4.63	4.42	4.85	–	4.37	> 30%	> 30%	> 30%	–	> 30%	–	4.98	> 30%	–	–	–	–
O=C1CCC(O)(CCOC(=O)/C=C/c2ccc(O)c(O)c2)CC1	–	–	4.90	–	–	–	–	> 30%	–	–	–	–	–	–	–	–	–
O=C1c2c(O)cc(O)cc2O[C@]2(c3ccc(O)cc3)Oc3cc(O)c4c(c3[C@@]12O)O[C@H](c1ccc(O)cc1)CC4 [DAPHNODORIN F]	4.63	4.65	4.67	–	4.88	> 30%	> 30%	> 30%	–	> 30%	–	–	–	–	–	–	–
O=C1c2c(O)cc(O)cc2O[C@H](c2cc(O)c(O)c(O)c2)[C@@H]1O	4.92	4.69	4.54	5.76	5.03	> 30%	> 30%	> 30%	> 30%	> 30%	–	–	–	–	–	–	–
Oc1cc(O)cc(/C=C/c2ccc(O)cc2O)c1 [OXYRESVERATROL]	4.56	–	–	–	–	> 30%	–	–	–	–	–	–	–	–	–	–	–
COC(=O)[C@@H](Cc1ccc(O)c(O)c1)OC(=O)/C=C/c1ccc(O)c(O)c1 [METHYL ROSMARINATE]	5.45	4.55	6.21	5.56	4.54	> 30%	> 30%	> 30%	> 30%	> 30%	–	4.83	> 30%	–	–	–	–
CNC(=O)C(CCc1ccccc1)NC(=O)C(CC(=O)NO)CC(C)C (configuration not stated)	8.44	–	–	8.09	8.19	> 30%	–	–	> 30%	> 30%	–	8.39	> 30%	–	–	–	–
CCCCOC(=O)[C@H]1c2c(/C=C/C(=O)O[C@H](Cc3ccc(O)c(O)c3)C(=O)O)ccc(O)c2O[C@@H]1c1ccc(O)c(O)c1	4.81	4.83	5.46	5.75	4.61	> 30%	> 30%	> 30%	> 30%	> 30%	–	5.49	> 30%	–	–	–	–
O=c1c2cc(O)c(O)cc2oc2cc(O)cc(O)c12	–	–	–	–	–	–	–	–	–	–	–	4.94	> 30%	–	–	–	–
O=C(c1c(O)cc(O)cc1O)C1c2c(cc(O)c3c2O[C@H](c2ccc(O)cc2)[C@@H](O)C3)OC1c1ccc(O)cc1 (some centres not stated) [DIHYDRODAPHNODORIN B]	4.85	4.59	4.99	–	4.36	> 30%	> 30%	> 30%	–	> 30%	–	–	–	–	–	–	–
COC(=O)C1(O)CC(OC(=O)/C=C/c2ccc(O)c(O)c2)C(O)C(OC(=O)/C=C/c2ccc(O)c(O)c2)C1 (configuration not stated) [MACRATHOIN F]	5.41	4.98	4.94	5.92	5.12	> 30%	> 30%	> 30%	> 30%	> 30%	–	4.79	> 30%	–	–	–	–
COc1ccc(S(=O)(=O)N2CC(C)(C)CN(S(=O)(=O)c3ccc(OC)cc3)C2C(=O)NO)cc1	–	7.54	8.74	–	–	–	> 30%	> 30%	–	–	–	–	–	–	–	–	–
COc1cc(C(O)C(CO)Oc2ccc(/C=C\CO)cc2OC)ccc1O (configuration not stated)	–	–	5.00	–	–	–	–	> 30%	–	–	–	–	–	–	–	–	–
